High-throughput results deposited in PubChem BioAssay by several laboratories.
KLK5 inh = inhibitors of human kallikrein 5; recombinant hK5, fluorogenic AMC substrate cleavage; inhibition, % at 5 µM; 0.59% of 210,000 active;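 active means inhibition of 40% or more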
TbHK1 inh = blocks Trypanosoma brucei hexokinase 1 activity | recombinant TbHK1, G6PDH-coupled NADH A340 | inhibition, % at 10 µM | 0.11% of 220,000 active;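 active means inhibition of 50% or more in the single-dose primary screen; inactive means inhibition below 50%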
FXIIa inh 1536 = blocks human coagulation factor XIIa protease activity; 0.3% of 220,000 active; AID 800; purified FXIIa, Boc-QGR-AMC fluorogenic substrate, 2 h; P00748; inhibition, % at 5 µM; in the data active means inhibition above about 40%
Target sequence (P00748 20-372 limits assumed): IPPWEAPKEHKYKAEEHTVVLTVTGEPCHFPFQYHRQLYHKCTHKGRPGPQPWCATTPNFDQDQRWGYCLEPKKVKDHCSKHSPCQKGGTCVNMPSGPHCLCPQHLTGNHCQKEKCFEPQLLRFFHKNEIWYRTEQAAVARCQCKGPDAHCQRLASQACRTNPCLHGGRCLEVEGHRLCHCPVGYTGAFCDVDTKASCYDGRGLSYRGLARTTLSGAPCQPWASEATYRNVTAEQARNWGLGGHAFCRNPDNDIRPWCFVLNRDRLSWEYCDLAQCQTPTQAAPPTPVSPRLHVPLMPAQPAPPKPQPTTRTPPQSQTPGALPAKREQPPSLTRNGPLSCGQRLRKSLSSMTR
Target sequence (P00748 373-615 limits assumed): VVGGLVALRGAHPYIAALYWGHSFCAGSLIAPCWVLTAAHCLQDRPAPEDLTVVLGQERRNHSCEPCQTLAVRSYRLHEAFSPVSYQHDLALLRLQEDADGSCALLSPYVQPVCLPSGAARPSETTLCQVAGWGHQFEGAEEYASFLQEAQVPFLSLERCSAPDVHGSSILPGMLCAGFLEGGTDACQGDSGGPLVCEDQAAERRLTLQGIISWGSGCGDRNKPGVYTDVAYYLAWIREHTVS
thrombin 1536 = inhibitors of human thrombin; alpha-thrombin, Boc-VPR-AMC fluorogenic substrate cleavage; inhibition, % at 5 µM; 0.26% of 220,000 active;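 active means inhibition at or above 40%; inactive means inhibition below 40%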
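System – human alpha-thrombin · Medium – pH 7.5 Tris (50 mM) with NaCl 150 mM, Tween 20 0.05% · Compound – single-point dosing at 5 µM, 0.2% DMSO · Incubation – enzyme reaction carried out at room temperature · Technique – fluorescence of released AMC, ex 355 nm, em 460 nm · Read-out basis – % inhibition of thrombin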
FXIa inh = blocks human coagulation factor XIa protease activity; purified FXIa, Boc-Glu-Ala-Arg-AMC fluorogenic substrate; 0.14% of 220,000 active; P03951; inhibition, % at 5 µM;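 active means inhibition of at least 40%; inactive means inhibition below 40%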;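 further: fluorescence of freed AMC excited at 355 nm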
Large screens that a line does not name were inactive. A selection: hits, their analogues and other compounds. The true share with any hit is near 1.1%.

COc1ccc(/C=N/NC(=O)c2sc3nc(C)cc(C)c3c2N)cc1	KLK5 inh 48, FXIIa inh 1536 87, thrombin 1536 42
CCOc1ccc(NC(=S)N2CCN(C/C=C/c3ccccc3)CC2)cc1	none (no result: FXIIa inh 1536)
c1coc(-c2nc(-c3ccco3)c(-c3ccco3)nc2-c2ccco2)c1	KLK5 inh 71
CCCC/C(O)=N\S(=O)(=O)c1ccc(N=NN(C)C)cc1	KLK5 inh 70
O=C1OC(Nc2ncccn2)c2ccccc21 (centres undefined)	KLK5 inh 41.8, FXIIa inh 1536 106.1
O=C(CC(c1ccc(F)cc1)c1ccco1)N1CCOCC1 (centres undefined)	KLK5 inh 58.7, thrombin 1536 42.8
O=C(Cn1c(/C=C/c2ccccc2)nc2ccccc21)Nc1ccc(F)cc1	FXIIa inh 1536 40
Cc1ccc(S(=O)(=O)NC(=O)N2CCC(C)CC2)cc1	thrombin 1536 50
O=c1cc(-c2ccc([N+](=O)[O-])cc2)nc2cc(-c3ccc(Cl)cc3)[nH]n12	KLK5 inh 48, thrombin 1536 63
CCNC(=S)NNC(=O)c1cc(Br)cs1	none
Cc1ccc(N2C(=N)/C(=C3/Nc4ccccc4S3)C(c3ccccc3)C2=O)cc1 (centres undefined)	none
Cc1ccc(C)c(N2CCN(S(=O)(=O)c3ccc4c(c3)CCC(=O)N4)CC2)c1	none
O=C1c2ccccc2C(=O)N1c1ncn[nH]1	none
O=C(CSc1n[nH]c(=O)[nH]c1=O)NC1CC1	none
O=C(COC(=O)CCc1nc2ccccc2c(=O)[nH]1)Nc1ccc(Cl)cn1	KLK5 inh 43, FXIa inh 105
CC(CN1C(C)CCCC1C)OC(=O)c1ccccc1Cl (centres undefined)	none
COc1cc2[nH]c(=S)n(CCCN3CCOCC3)c(=O)c2cc1OC	none
Cc1cccc(C(=O)NC(=S)NNC(=O)COc2c(C)cccc2C)c1	none
CC1(C)[C@H]2CC=C(CN3CCC(N4CCC(C(=O)N5CCCC5)CC4)CC3)[C@@H]1C2	none
O=C(NCc1cccc(Cl)c1)c1ccc2nc[nH]c2c1	none
O=Cc1cn(-c2ccc(F)cc2)c2ccccc12	KLK5 inh 42
Cc1cc(C)c(S(=O)(=O)N2CCN(c3ccc([N+](=O)[O-])c(NCC4CCCO4)c3)CC2)c(C)c1 (centres undefined)	KLK5 inh 41
COc1cc(C(=O)O/N=C2\C=CC(=O)C=C2C)cc(OC)c1OC	FXIIa inh 1536 41.0
CC1(C)CC(=O)c2cnc(NC(=O)Cc3ccc(Cl)cc3)nc2C1	KLK5 inh 86
COc1ccc(C(=O)C2CCCN(Cc3c[nH]c4ccccc34)C2)c(OC)c1 (centres undefined)	none (no result: KLK5 inh)
O=C(CC(Nc1ccc(F)cc1)C(=O)OCC(=O)c1cccs1)c1ccccc1 (centres undefined)	thrombin 1536 50.1
COc1ccc(/C=C(/NC(=O)c2ccco2)C(=O)N2CCCC2=O)cc1	none
NNc1nc2ccc(F)cc2s1	KLK5 inh 42.9
COc1ccc(Oc2ccc3c(C(F)(F)F)cc(C(F)(F)F)nc3n2)cc1	none
Cc1ccc(C)c(-c2nc3cc(N)ccc3o2)c1	FXIIa inh 1536 41
COc1ccccc1C(=O)Nc1ccc(S(=O)(=O)NC2=NCCCCC2)cc1	KLK5 inh 52
Cc1ccc(NC(=O)CNc2ccc(OC(C)C)cc2)cc1	none
COc1ccc(S(=O)(=O)N(CCCN2CCCC2=O)Cc2cc3cc(C)c(C)cc3[nH]c2=O)cc1	KLK5 inh 86
COc1ccc(CC(=O)Nc2cc(C)ccn2)cc1	KLK5 inh 82.0
Cc1ccc(C(O)(C(=O)NNc2ccc3ccccc3n2)c2ccc(C)cc2)cc1	none
O=C(COc1ccc2c(c1)OCO2)Nc1ccccc1C(F)(F)F	none
CC(C)(C)c1ccc(-c2nc3n(c(=O)c2C#N)CCS3)cc1	none
COc1ccc(Cl)cc1C(=O)NC(=S)Nc1cc(-c2nc3ccccc3[nH]2)ccc1C	none
CC(C)(C)c1[nH]c2ccccc2c1/C=N/O	none
CSc1ccc(-c2nc(O)c3cnccn23)cc1	none
COc1cc(CNC2CCCCC2OC)cc(OC)c1OC (centres undefined)	none
